# Assay results of several laboratories.
# Medium: plasma
SMILES,species,route,dose,notes,Cmax
COc1ccc(-c2c(Nc3ccccn3)[nH]c3c(C4=CCCCC4)c(-c4ccccc4)nn3c2=O)cc1,human,oral,200 mg once daily,"multiple doses, patients",5720 ng/mL
C=CC(=O)NC1CCN(c2ncc3ncnc(Nc4ccc(Oc5ccc6c(c5)ncn6C)c(C)c4)c3n2)CC1,male human,oral,60 mg,"single dose, healthy volunteers",1160 nM
OC[C@H]1O[C@@H](c2cc(Cc3ccc(C4CC4)cc3)c(Cl)c3c2CCO3)[C@H](O)[C@@H](O)[C@@H]1O,human,oral,0.3 mg,"single dose, fasted",4.5 ng/mL
CC(=O)N(C)[C@H]1CCN(C(=O)c2cnc3c(c2)C[C@](C)(c2ccc(F)cc2)N3)C1,male human,oral,15 mg,"multiple doses, once daily, steady state",333 nM
N#Cc1cccc(-c2ccc3ncc(-c4cc(F)cc(F)c4)c(N4CCC(N)CC4)c3c2)c1O,male human,oral,20 mg,single dose,162 ng/mL
COc1ccc2c(c1)CN(C(=O)CCN1CCC(Cc3ccccc3)CC1)CC[S@@+]2[O-],male human,intravenous,0.6 mg/kg,healthy volunteers,1310 ng/mL
Cc1cc(-c2nccc3c2ccn3CC(=O)Nc2ccc(-c3cnccn3)cn2)ccn1,human,oral,7 mg,single dose,57.4 nM
COc1ccc(F)cc1C(=O)NCc1ccc(-c2nn([C@@H](C)C(F)(F)F)c(N)c2C(N)=O)cc1,male human,oral,200 mg,single dose,4490 ng/mL
O=C(COc1ccc(Cl)cc1)NC12CC(c3nnc([C@H]4C[C@@H](OC(F)(F)F)C4)o3)(C1)C2,human,oral,260 mg,"multiple doses, once daily, steady state, healthy volunteers",18600 nM
CC(C)n1c(C2CCNCC2)nc2c([N+](=O)[O-])c(Br)c(Br)cc21,human,oral,50 mg,patients,33.6 ng/mL
